The nature of data set [1]: melting temperature; fluorescence melt of hairpins on a sequencing array, two-state fit, raised by 9.35 °C to match UV melts. Particulars: sodium 0.088 M. The method, boiled down:
(§1)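 Melting temperature and folding enthalpy were derived from bootstrapped two-state fits. The fitted temperatures were raised by 9.35 °C to agree with UV melts, and four replicates were combined by inverse variance. The underlying data were Cy3 fluorescence images of library hairpins, with annealed Cy3 and quencher oligos, on a sequenced MiSeq flow cell in 50 mM Na-HEPES pH 8.0, 25 mM NaCl, taken in 2.5 °C steps up to 60 °C, normalised to pre-quench Cy3 and to control constructs.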

A short description of data set [2]: folding enthalpy; higher = less favourable; fluorescence melt of hairpins on a sequencing array, two-state fit. The note with it: sodium 0.088 M. In short, it runs like this:
as §1

GATCGAGAGTCGATC ((((((...)))))): the Tm in data set [1] was determined as 49.4 °C. In data set [2], the folding enthalpy was -29.7 kcal/mol.
The matching figures for GATCGAGATCTCGATC ((((((....)))))): 55.7 °C and -50.6 kcal/mol.
The matching figures for GATCGAGCAATCGATC ((((((....)))))): 57.7 °C and -39.7 kcal/mol.
GATCGAGCTATCGATC ((((((....)))))): in data set [1], the Tm was determined as 58.4 °C. Further, the folding enthalpy in data set [2] was -43.4 kcal/mol.
For the sequence GATCGAGGAAACTCGATC (((((((....))))))), in data set [1], the Tm turned out to be 62.7 °C. For the same sequence, the folding enthalpy in data set [2] is -44.5 kcal/mol.
The matching figures for GATCGAGGAAACTCGGTC ((.((((....)))).)): 50.5 °C and -30.4 kcal/mol.
The corresponding values for GATCGAGGAATCGATC ((((((....)))))) are 55.9 °C and -33.2 kcal/mol.
The matching figures for GATCGAGGGGTCGATC ((((((....)))))): 45.6 °C and -4.35 kcal/mol.
As to GATCGAGGGTCGATC ((((((...)))))), in data set [1], the Tm is 51 °C. In addition, in data set [2], the folding enthalpy is -32.3 kcal/mol.
The corresponding values for GATCGAGTACTCGATC ((((((....)))))) are 58.8 °C and -43.4 kcal/mol.
The matching figures for GATCGAGTATTCGATC ((((((....)))))): 59.2 °C and -40 kcal/mol.
For GATCGAGTCTCGATC ((((((...)))))), the Tm in data set [1] was 53.2 °C. Moreover, the folding enthalpy in data set [2] is -39.2 kcal/mol.
In the case of GATCGAGTGGTCGATC ((((((....)))))), the Tm in data set [1] turned out to be 53.9 °C. In addition, the folding enthalpy in data set [2] was -8.38 kcal/mol.
For GATCGAGTTCTCGATC ((((((....)))))), the Tm in data set [1] amounted to 55.9 °C. The folding enthalpy in data set [2] is -39.6 kcal/mol.
The corresponding values for GATCGAGTTTTCGATC ((((((....)))))) are 54.2 °C and -41.8 kcal/mol.
Regarding GATCGATAAGTCGATC ((((((....)))))), the Tm in data set [1] was 52.5 °C. Moreover, the folding enthalpy in data set [2] was -44 kcal/mol.
The matching figures for GATCGATATGTCGATC ((((((....)))))): 55 °C and -41.9 kcal/mol.
With GATCGATATTTCGATC ((((((....)))))), in data set [1], the Tm was 53.1 °C. Besides, in data set [2], the folding enthalpy is -44.3 kcal/mol.
The corresponding values for GATCGATCGTCGATC ((((((...)))))) are 51.7 °C and -28.7 kcal/mol.
The matching figures for GATCGATCGTTCGATC ((((((....)))))): 53.5 °C and -36 kcal/mol.
Consider GATCGATGTTCGATC ((((((...)))))), for which the Tm in data set [1] was 51 °C. Moreover, the folding enthalpy in data set [2] is -29.4 kcal/mol.
The corresponding values for GATCGATTATCGATC ((((((...)))))) are 52.7 °C and -38.5 kcal/mol.
The matching figures for GATCGATTGCTCGATC ((((((....)))))): 51.2 °C and -31.9 kcal/mol.
Turning to GATCGATTGTCGATC ((((((...)))))), the Tm in data set [1] was determined as 51.3 °C. Moreover, the folding enthalpy in data set [2] is -35.5 kcal/mol.
On to GATCGATTTATCGATC ((((((....)))))), for which the Tm in data set [1] was 59.7 °C. In data set [2], the folding enthalpy is -44.8 kcal/mol.
Take GATCGCAACTGCGATC ((((((....)))))): the Tm in data set [1] stood at 69.2 °C. Further, the folding enthalpy in data set [2] is -33.8 kcal/mol.
The corresponding values for GATCGCAAGAGCGATC ((((((....)))))) are 67.8 °C and -34 kcal/mol.
The corresponding values for GATCGCACCGGCGATC ((((((....)))))) are 68.3 °C and -33.7 kcal/mol.
Regarding GATCGCACTTGCGATC ((((((....)))))), the Tm in data set [1] came out at 69.1 °C. In addition, the folding enthalpy in data set [2] is -32.3 kcal/mol.
The matching figures for GATCGCAGTCGCGATC ((((((....)))))): 68.5 °C and -34.5 kcal/mol.
The corresponding values for GATCGCAGTTGCGATC ((((((....)))))) are 68.6 °C and -41.1 kcal/mol.
The matching figures for GATCGCATTGGCGATC ((((((....)))))): 68.8 °C and -33.2 kcal/mol.
With GATCGCCAGGCGATC ((((((...)))))), the Tm in data set [1] worked out at 67.1 °C. In addition, in data set [2], the folding enthalpy is -35.1 kcal/mol.
For GATCGCCAGTGCGATC ((((((....)))))), in data set [1], the Tm worked out at 64.4 °C. For the same sequence, the folding enthalpy in data set [2] was -34.9 kcal/mol.
The corresponding values for GATCGCCATCGCGATC ((((((....)))))) are 65 °C and -31.5 kcal/mol.
The matching figures for GATCGCCCATGCGATC ((((((....)))))): 67.6 °C and -36.2 kcal/mol.
On to GATCGCCCCCGCGATC ((((((....)))))), for which the Tm in data set [1] came to 66.8 °C. For the same sequence, the folding enthalpy in data set [2] was -37.6 kcal/mol.
On to GATCGCCCCTGCGATC ((((((....)))))), for which, in data set [1], the Tm turned out to be 67.2 °C. For the same sequence, the folding enthalpy in data set [2] is -33.6 kcal/mol.
